Test results: ChEMBL document CHEMBL5113379, “4-Oxooctahydroquinoline-1(2H)-carboxamides as hepatitis B virus (HBV) capsid core protein assembly modulators” (Bioorg Med Chem Lett, 2022)
In brackets after ≈: the same amount, converted by molar mass. Activity calls are given as the source filed them. No cut-off for these calls is given here.

Tests used:
Hepatitis B virus = test: Antiviral activity against HBV infected in mouse AML12HBV10 cells assessed as reduction in viral replication incubated for 48 hrs and measured by [alpha-32P]UTP-labeled radio-probe based dot blot hybridization assay; format: functional, organism-based
Method in brief: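 The test used the stable HBV line AML12HBV10, derived from immortalized mouse hepatocytes (AML12). HBV replication was measured by dot blot hybridization and EC50 was determined.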

[1] = Cytotoxicity against mouse […] measured by MTT assay; format: toxicity, cell-based, AML12HBV10
Method in brief: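 Cytotoxicity was measured by MTT assay in the stable HBV line AML12HBV10, derived from immortalized mouse hepatocytes (AML12), and CC50 was determined.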

HepDES19 [2] = test: Antiviral activity against HBV infected in human HepDES19 cells assessed reduction of amounts of encapsidated pgRNA 5 uM […] by northern blot hybridization assay; format: functional, cell-based
Method in brief: (§1)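 In tet-inducible HepDES19 cells, pgRNA transcription was induced by tetracycline removal; tet-maintained cells were the negative control. Treatment with DMSO or compound at 2 or 5 μM began 24 h after tet removal and lasted 6 days. Encapsidated pgRNA was detected by Northern blot hybridization, with ribosomal RNA as loading control.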

[3] = Metabolic stability in human liver microsomes assessed as half-life; format: ADME, Microsome; settings: for t1/2: microsomes
[4] = Metabolic stability in mouse liver microsomes assessed as half-life; format: ADME, Microsome; settings: for t1/2: microsomes
[5] = Apparent permeability across apical to basolateral membrane in human Caco-2 cells; format: ADME, cell-based
[6] = Apparent permeability across basolateral to apical membrane in human Caco-2 cells; format: ADME, cell-based
[7] = Efflux ratio for apparent permeability across basolateral to apical side to apical to basolateral side in human Caco2 cells; format: ADME, cell-based; settings: Caco-2
[8] = Solubility of the compound at pH 4; format: physicochemical; settings: buffer
[9] = Solubility of the compound at pH 7; format: physicochemical; settings: buffer
[10] = Plasma protein binding in mouse; format: ADME, cell-free
[11] = Plasma protein binding in human; format: ADME, cell-free
[12] = Half-life in mouse at 3 mg/kg, iv; format: ADME, organism-based; settings: in vivo
[13] = AUClast in mouse at 3 mg/kg, iv; format: ADME, organism-based; parameters: time 0 - last, dose 3 mg/kg, route iv; settings: in vivo
[14] = Observed volume of distribution at steady state in mouse at 3 mg/kg, iv; format: ADME, organism-based; settings: in vivo, read-out: Vdss
[15] = Half-life in mouse at 10 mg/kg, po; format: ADME, organism-based; settings: in vivo
[16] = Cmax in mouse at 10 mg/kg, po; format: ADME, organism-based; parameters: dose 10 mg/kg, route po; settings: in vivo
[17] = AUClast in mouse at 10 mg/kg, po; format: ADME, organism-based; parameters: time 0 - last, dose 10 mg/kg, route po; settings: in vivo
[18] = Oral bioavailability in mouse at 10 mg/kg; format: ADME, organism-based; settings: in vivo
HepDES19 [19] = test: Antiviral activity against HBV infected in human HepDES19 cells assessed as reduction of capsid associated HBV DNA 1 uM measured by agarose gel electrophoresis-based particle gel assay; format: functional, cell-based
Method in brief: (§2)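 HepDES19 cells were kept with tetracycline to block pgRNA transcription (negative control) or without it to induce pgRNA transcription and HBV DNA replication. Compounds (1, 2 or 5 μM) or DMSO were added starting 24 h after tet removal and kept for 6 days.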

HepDES19 [20] = test: Antiviral activity against HBV infected in human HepDES19 cells assessed reduction of amounts of encapsidated pgRNA 2 uM […] by northern blot hybridization assay; format: functional, cell-based; method in brief: as §1
HepDES19 [21] = test: Antiviral activity against HBV infected in human HepDES19 cells assessed as reduction in levels of intracellular core protein 2 uM measured by Western blot assay; format: functional, cell-based
Method in brief: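 HepDES19 cells kept in tetracycline, then switched to tet-free medium to induce pgRNA transcription and HBV DNA replication; tet-maintained cells serve as negative control. Treatment with compound or DMSO started 24 h after tet removal and continued for 6 days. Intracellular core protein was detected by Western blot with an antibody against the C-terminal 14 residues of core, with β-actin as loading control.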

HepDES19 [22] = test: Antiviral activity against HBV infected in human HepDES19 cells assessed as reduction of capsid associated HBV DNA 2 uM measured by agarose gel electrophoresis-based particle gel assay; format: functional, cell-based; method in brief: as §2
HepDES19 [23] = test: Antiviral activity against HBV infected in human HepDES19 cells assessed as reduction of capsid associated HBV DNA 5 uM measured by agarose gel electrophoresis-based particle gel assay; format: functional, cell-based; method in brief: as §2
[24] = Hepatitis B virus, AML12HBV10, 48 h

Structure (SMILES) | EC50 (Hepatitis B virus; [24]) [µM] | CC50 ([1]; aml12hbv10) [µM] | also measured
O=C1CCN(C(=O)Nc2cccc(Cl)c2)[C@@H]2CCCC[C@H]12 | 0.22 | > 20 | –
O=C1CCN(C(=O)Nc2ccc(F)c(C(F)(F)F)c2)[C@@H]2CCCC[C@H]12 | 0.97 | > 20 | –
C[C@@H](NS(=O)(=O)c1ccc(F)c(C(=O)Nc2ccc(F)c(F)c2)c1)C1CC1 | – | – | Activity (HepDES19 [2]): Active
O=C(Nc1ccc(F)c(Cl)c1)N1CCOc2ccccc21 | 0.52 | > 100 | t1/2 [3]: 14.7 min; t1/2 [4]: < 4 min
O=C1CCN(C(=O)Nc2ccc(F)c(Cl)c2)[C@H]2CCCC[C@@H]12 (relative stereo) | – | – | EC50 (Hepatitis B virus; aml12hbv10): 0.71 µM; half-life ([3]; liver microsomes): 56.8 min; half-life ([4]; liver microsomes): 32 min; CC50 ([1]; AML12HBV1 cells): > 100 µM; Papp A→B [5]: 14.7 ×10⁻⁶ cm/s; Papp B→A [6]: 7.8 ×10⁻⁶ cm/s; efflux ratio [7]: 0.5
O=C1CC2CCC(C1)N2C(=O)Nc1ccc(F)c(Cl)c1 | > 10 | > 100 | –
O=C1CCN(C(=O)Nc2ccc(F)c(Cl)c2)C2CCCCC12 (stereo in doubt; 61) [listing 1 of 2 here] | – | – | EC50 (Hepatitis B virus; aml12hbv10): 0.46 µM; t1/2 [3]: 71 min; t1/2 [4]: 56 min; solubility [8]: 239 µM (≈ 77.6 µg/mL); solubility [9]: 253 µM (≈ 82.2 µg/mL); PPB [10]: 94%; PPB [11]: 90%; t1/2 [12]: 36 min; AUClast [13]: 1952 ng·h/mL; Vd [14]: 0.8 L/kg; t1/2 [15]: 42 min; Cmax [16]: 2727 ng/mL; AUClast [17]: 4516 ng·h/mL; F [18]: 69%
O=C(Nc1ccc2ncsc2c1)c1cccc2c1OCCO2 | > 10 | > 50 | –
CCC(C)NS(=O)(=O)c1cc2c(c(C(=O)Nc3ccc(F)c(Cl)c3)c1)OCCO2 (centres undefined) | 1.64 | > 33.3 | t1/2 [3]: 37.4 min; t1/2 [4]: 16.4 min
O=C1CCN(C(=O)Nc2cc(F)c(F)c(F)c2)[C@@H]2CCCC[C@H]12 | 2.41 | > 100 | –
O=C1CCN(C(=O)Nc2ccc(F)c(C(F)F)c2)[C@@H]2CCCC[C@H]12 | 0.26 | > 20 | t1/2 [3]: 69 min; t1/2 [4]: 35 min
N#Cc1ccc(NC(=O)c2cccc3c2OCCO3)cc1Cl | 3.84 | > 50 | –
O=C1CC2CC1CN2C(=O)Nc1ccc(F)c(Cl)c1 (centres undefined) | > 10 | > 100 | –
O=C(Nc1ccc(F)c(Cl)c1)C1CCCc2ccccc21 (centres undefined) | 9.4 | 25 | –
O=C1CCCN(C(=O)Nc2ccc(F)c(Cl)c2)c2ccccc21 | > 10 | > 100 | –
O=C(Nc1ccc(F)c(Cl)c1)c1cccc2c1OCCO2 | 0.2 | > 50 | t1/2 [3]: 1.7 min; t1/2 [4]: 6.6 min
O=C(Nc1ccc(F)c(Cl)c1)c1cc(S(=O)(=O)N2CCC(O)CC2)cc2c1OCCO2 | 5.57 | > 50 | –
O=C(CC1COCCO1)Nc1ccc(F)c(Cl)c1 (centres undefined) | 5.02 | > 100 | –
O=C(NC1CC(F)(F)C1)c1cccc2c1OCCO2 | > 10 | > 100 | –
C=C1[C@H](CO)[C@@H](O)C[C@@H]1n1cnc2c(=O)[nH]c(N)nc21 | – | – | Activity (HepDES19 [19]): Active
O=C(Nc1cc(F)c(F)c(F)c1)c1cccc2c1OCCO2 | 0.28 | > 100 | –
COC(=O)C1=C(C)NC(c2ncc(F)cc2F)=N[C@H]1c1ccc(F)cc1Cl | – | – | Activity (HepDES19 [20]): Active; Activity (HepDES19 [21]): Active; Activity (HepDES19 [22]): Active
Cc1cc(NC(=O)N2CCC(=O)[C@H]3CCCC[C@H]32)ccc1F | 0.38 | > 20 | –
C[C@@H](NS(=O)(=O)c1cc2c(c(C(=O)Nc3ccc(F)c(Cl)c3)c1)OCCO2)c1ccncc1 | 13.4 | – | –
O=C(Nc1ccc(N2CCOCC2)c(Cl)c1)c1cccc2c1OCCO2 | > 10 | > 25 | –
O=C1CCN(C(=O)Nc2ccc(F)c(Cl)c2)C2CCCCC12 (stereo in doubt; 61) [listing 2 of 2 here] | – | – | Activity (HepDES19 [2]): Active; Activity (HepDES19 [23]): Active
O=C(Nc1ccc(F)c(Cl)c1)c1cccc2ccoc12 | 0.73 | > 100 | t1/2 [3]: 61.2 min; t1/2 [4]: 6 min
CC1(C)Cc2cccc(C(=O)Nc3ccc(F)c(Cl)c3)c2O1 | 1.48 | > 50 | –

Structure (SMILES) | EC50 (Hepatitis B virus; [24]) [µM] | CC50 ([1]; aml12hbv10) [µM] | also measured
O=C(Nc1ccnc(Cl)c1)c1cccc2c1OCCO2 | 4.65 | > 100 | –
O=C(Nc1ccc(F)c(Cl)c1)c1cccc2nccnc12 | 2.39 | > 12.5 | –
O=C1CCN(C(=O)Nc2ccc(F)c(Cl)c2)c2ccc(Cl)cc21 | 4.83 | > 100 | –
O=C1CCN(C(=O)Nc2ccc(F)c(Cl)c2)C2CCCCC12 (centres undefined) | – | – | EC50 (Hepatitis B virus; aml12hbv10): 1.81 µM; t1/2 [3]: 5 min; t1/2 [4]: 7.8 min
O=C1CCN(C(=O)Nc2ccc(F)c(Cl)c2)C(Cc2ccccc2)C1 (centres undefined) | 5.11 | > 20 | –
O=C(Nc1ccc2c(c1)OCO2)c1cccc2c1OCCO2 | 4.2 | > 100 | –
O=C1CCN(C(=O)Nc2ccc(F)c(Cl)c2)c2ccccc21 | 1.32 | > 12.5 | t1/2 [3]: 47.2 min; t1/2 [4]: 10 min
O=C1CC(c2ccccc2)N(C(=O)Nc2ccc(F)c(Cl)c2)c2ccccc21 (centres undefined) | 2.89 | > 50 | –
O=C(Nc1ccc(F)c(Cl)c1)c1cccc2c1OC(F)(F)O2 | 0.11 | > 100 | t1/2 [3]: 16.4 min; t1/2 [4]: 11 min
O=C1COc2cccc(C(=O)Nc3ccc(F)c(Cl)c3)c2N1 | > 10 | > 50 | –
O=C(Nc1ccc2c(c1)CCC2)c1cccc2c1OCCO2 | > 10 | > 50 | –
O=C(Nc1ccc(F)c(Cl)c1)c1cccc2cc[nH]c12 | 4.48 | > 33.3 | –
O=C(Nc1ccc(F)c(Cl)c1)N1CCS(=O)(=O)c2ccccc21 | > 10 | > 100 | –
O=C(Nc1cc(Cl)nc(Cl)c1)c1cccc2c1OCCO2 | 6.3 | > 33.3 | –
O=C(Nc1ccc(F)c(Cl)c1)c1cccc2c1OCCC2 | 0.75 | > 12.5 | –
O=C(Nc1ccc(F)c(Cl)c1)n1[nH]c(=O)c2ccccc21 | > 10 | > 100 | –
O=C1CCN(C(=O)Nc2ccnc(Cl)n2)[C@@H]2CCCC[C@H]12 | > 10 | > 100 | –
O=C1CCC(C(=O)Nc2ccc(F)c(Cl)c2)c2ccccc21 (centres undefined) | 1.67 | > 100 | t1/2 [4]: 5.8 min
O=C(Nc1ccc(F)c(Cl)c1)N1CCOc2cccnc21 | > 10 | 26.3 | –
O=C(NCc1ccc(F)cc1F)c1cccc2c1OCCO2 | 4.62 | > 20 | –
O=C(Nc1ccc(O)c(Cl)c1)c1cccc2c1OCCO2 | 9.83 | > 100 | –
O=C(Nc1ccc(C(F)(F)F)c(Cl)c1)c1cccc2c1OCCO2 | 1.59 | > 50 | t1/2 [3]: 44.4 min; t1/2 [4]: 6.9 min
N#Cc1cc(NC(=O)N2CCC(=O)[C@H]3CCCC[C@H]32)ccc1F | 0.85 | > 20 | –
O=C1CCN(C(=O)Nc2ccc(F)c(Cl)c2)C(c2ccccc2)C1 (centres undefined) | 5.01 | > 100 | –
O=C1CCN(C(=O)Nc2ccc(F)c(Cl)c2)C2CCCCC12 (stereo in doubt; 60) | – | – | EC50 (Hepatitis B virus; aml12hbv10): 1.86 µM; t1/2 [3]: 48 min; t1/2 [4]: 7 min
O=C(Nc1ccc(F)c(Cl)c1)c1cccc2c1OCC2 | 2.18 | 4.6 | –
O=C1CCN(C(=O)Nc2ncc(F)c(Cl)n2)[C@@H]2CCCC[C@H]12 | > 10 | > 50 | –
